Screening data: PubChem BioAssay, Broad Institute
Cneo AK release = Cryptococcus neoformans cell lysis inducers, primary screen, AK release luminescence, single concentration. C. neoformans lysis, adenylate kinase release luminescence, 4 h; normalised: neutral wells 0, clomiphene wells 100. lysis activity, % at 15 µM. 360,000 tested, 0.2% active;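 active = mean lysis activity across replicates of at least 80%, whatever share of replicates individually reach that level; inactive = mean lysis activity below 80%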
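Test system: log-phase Cryptococcus neoformans yeast cells. Input: 5 × 10^6 yeast cells/mL. Medium: fresh YPD growth medium. Doses: single dose. Incubation: static 4 h at 37 °C with compound, 1 h detection. Measured by: luminescent adenylate kinase detection reagent. Read-out: signal increase indicating cell lysis. Benchmarks: Clomiphene.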
Wnt bcat act = Wnt/beta-catenin pathway activators, primary screen, cell-based, plate reader, single point | Wnt/beta-catenin reporter cell assay, activator | activation, % at 9.35 µM | 300,000 tested, 1.2% active; in the data active = activation above about 30%, passing the limit was not always enough; inconclusive = no clear call, values can overlap the other calls;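 note: 0% = neutral control wells and 100% = positive control wells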
MITF TRPM1 HTS = activators of MITF-driven TRPM1 promoter reporter, primary screen, cell-based, SK-MEL-5, luciferase, single point. SK-MEL-5 TRPM1-promoter luciferase, 24 h; % of positive control, neutral wells = 0. activation, % at 12.5 µM. AID 588334, 2011. 300,000 tested, 0.75% active;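 active = mean activation of at least 80% with every replicate also reaching 80%; inconclusive = mean reaches 80% but some replicate falls short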;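 note: 0% = neutral control wells and 100% = parthenolide positive control wells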
ERAP1 inh = human ERAP1 aminopeptidase inhibitors, primary screen, biochemical, single point, plate reader; 340,000 tested, 0.15% active; Endoplasmic reticulum aminopeptidase 1 (Homo sapiens), Q9NZ08; inhibition, % at 10.7 µM; recombinant ERAP1, Leu-AMC fluorescence, 60 min;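 active = mean replicate inhibition of at least 30%, or all replicates individually reaching that 30% level; inactive = mean below 30% and not every replicate reaching it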;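 note: 0% = neutral control wells and 100% = L-leucinethiol positive control wells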
Target sequence (Q9NZ08 whole entry, looked up): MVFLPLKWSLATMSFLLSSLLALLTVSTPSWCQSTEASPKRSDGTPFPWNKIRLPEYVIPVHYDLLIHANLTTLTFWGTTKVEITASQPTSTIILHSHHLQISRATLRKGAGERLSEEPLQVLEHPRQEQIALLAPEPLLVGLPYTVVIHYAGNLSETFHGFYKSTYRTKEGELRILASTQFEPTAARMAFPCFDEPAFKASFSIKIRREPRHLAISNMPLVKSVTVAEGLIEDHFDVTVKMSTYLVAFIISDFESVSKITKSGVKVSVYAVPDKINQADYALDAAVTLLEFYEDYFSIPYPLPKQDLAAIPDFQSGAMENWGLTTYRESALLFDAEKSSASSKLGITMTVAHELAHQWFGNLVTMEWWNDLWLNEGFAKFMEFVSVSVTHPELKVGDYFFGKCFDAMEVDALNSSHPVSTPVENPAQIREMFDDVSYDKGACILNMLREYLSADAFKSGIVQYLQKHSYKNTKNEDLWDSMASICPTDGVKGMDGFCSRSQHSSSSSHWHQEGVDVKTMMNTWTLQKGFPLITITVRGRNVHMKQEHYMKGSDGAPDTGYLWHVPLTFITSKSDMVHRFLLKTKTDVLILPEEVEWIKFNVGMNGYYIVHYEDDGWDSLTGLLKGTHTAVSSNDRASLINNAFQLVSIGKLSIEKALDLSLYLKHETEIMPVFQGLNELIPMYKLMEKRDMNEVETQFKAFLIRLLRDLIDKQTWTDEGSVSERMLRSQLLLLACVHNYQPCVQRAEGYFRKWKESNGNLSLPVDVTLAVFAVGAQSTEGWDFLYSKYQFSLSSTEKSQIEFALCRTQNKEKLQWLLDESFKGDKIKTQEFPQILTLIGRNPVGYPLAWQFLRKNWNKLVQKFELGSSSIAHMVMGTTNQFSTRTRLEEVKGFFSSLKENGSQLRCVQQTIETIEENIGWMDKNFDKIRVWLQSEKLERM
Env fusion inh = inhibitors of HIV-1 Env-driven cell-cell fusion, primary screen, HeLa-JRFL effector, CEM21 target cells, luciferase; 360,000 tested, 1.1% active; inhibition, % at 12.3 µM; AID 651610, 2012;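 active = mean replicate inhibition score of at least 50 and every replicate individually at or above 50; inconclusive = only one of the two criteria met; inactive = mean below 50 and not all replicates reaching 50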;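 note: 0% = plate neutral controls and 100% = maraviroc near 300 nM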
esBAF inh = Bmi1 luciferase reporter increase in mESCs, primary screen, esBAF inhibitor project, mouse ES cells, Bmi1 luciferase knock-in, single point. AID 602393, 2012. 24 h; 100% = twice the neutral-well signal. reporter increase, % at 12.5 µM. 350,000 tested, 2% active; in the data active = activation above about 40%; inconclusive = no clear call, values can overlap the other calls;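 note: 0% = median of the plate's neutral control wells and 100% = double that signal; a rise in the Bmi1 reporter signal indicates esBAF inhibition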
The depositor's hits bear a star; ? = inconclusive; · = no result shown; [ ] = dose if it differs, or a comment. An excerpt weighted towards active compounds, which were near 3.5% of everything screened.

SMILES | Cneo AK release | Wnt bcat act | MITF TRPM1 HTS | ERAP1 inh | Env fusion inh | esBAF inh
CN(C)C(=O)C[C@@H]1CC[C@H]2[C@@H](COC[C@H](O)CN2CC2CCOCC2)O1 | 2.2 | · | · | 0.1 | · | -5.2
O=C(CSc1nc2ccccc2c(=O)[nH]1)N1CCN(S(=O)(=O)c2ccccc2)CC1 | -0.8 | -1.8 | 10.9 | 2.0 | · | 3.3
COCC#Cc1cnc2c(c1)C(=O)N([C@H](C)CO)C[C@H](C)[C@H](CN(C)C(=O)C1CC1)O2 | 101.3* | · | · | -0.8 | -13.8[16.7 µM] | ·
CCCNC(=O)C[C@H]1CC[C@@H]2[C@H](COc3ccc(NC(=O)c4cscn4)cc3C(=O)N2C)O1 | -3.5 | · | · | 5.4 | · | -0.7
COc1ccc(-c2nc(CSCC(=O)NCc3ccco3)c(C)o2)cc1 | 0.9 | · | · | · | · | -55.9
CCNC(=O)C[C@@H]1CC[C@@H]2[C@H](COC[C@@H](O)CN2C(=O)c2ccccn2)O1 | 0.6 | · | · | -0.5 | 64.7*[16.7 µM] | 5.1
Brc1cc2c(cc1/C=N/Nc1nc3ccccc3s1)OCO2 | 0.7 | · | · | · | · | 68.2*
CCOc1ccc(N(CC(=O)Nc2ccc(C)c(C)c2)S(C)(=O)=O)cc1 | -0.9 | 12.9 | 38.6 | -3.1 | -80.4 | 83.6*
N/C(=N\OC(=O)c1ccc(F)cc1)c1ccccc1 | -4.0 | · | 32.9 | · | -191.4 | 34.2
Cc1cc(C(=O)COC(=O)c2ccc(O)cc2)c(C)n1Cc1ccco1 | -1.7 | ? | ? | -2.7 | -33.2 | ·
Cn1c(=O)n(C)c2cc(/C=C3/SC(=O)N(CC(=O)N4CCOCC4)C3=O)ccc21 | · | · | 6.0 | · | -52.0 | ·
Cc1cccc(C)c1N1CCN(C(=O)Nc2ccc3c(c2)OCCO3)CC1 | -2.8 | 44.5* | · | · | 8.0 | 21.9
C[C@@H]1CN([C@H](C)CO)C(=O)c2cc(C#CCN(C)C)cnc2O[C@@H]1CN(C)Cc1ccccc1F | 3.6 | · | · | 1.3 | -4.8[16.7 µM] | 1.0
COc1cccc(S(=O)(=O)Nc2ccc3c(c2)[C@H]2C[C@H](CC(=O)N4CCCCC4)O[C@H](CO)[C@H]2O3)c1 | 3.5 | · | · | -3.4 | 5.9[16.7 µM] | 8.3
CC1CCCCC1NC(=S)Nc1ccc(SC(F)F)cc1 (centres undefined) | 3.1 | · | 40.1 | · | · | 25.6
C/C=C/c1ccc([C@H]2[C@H](CO)N3C(=O)CN(Cc4ccccc4)C[C@@H]23)cc1 | · | · | · | -2.2 | · | ·
COc1ccc(C#Cc2ccc3c(c2)O[C@@H](CN(C)C(=O)c2ccccn2)[C@@H](C)CN([C@H](C)CO)S3(=O)=O)cc1 | 1.1 | · | · | 0.3 | 25.5[16.7 µM] | 8.8
CCC(C)(C)NC(=O)C(NS(=O)(=O)c1cccs1)c1ccccc1 (centres undefined) | 2.2 | 1.6 | 9.8 | 3.5 | 71.0* | -1.4
COc1ccc(-c2nc3nc(C)cc(C)n3n2)cc1 | -5.5 | 32.8* | 43.5 | · | -38.1 | 23.7
CN(C)c1ccc(CNc2nc(-c3ccccc3)nn2S(C)(=O)=O)cc1 | 0.9 | 9.8 | 17.9 | 0.4 | 9.8 | 1.4
CC(NC(=O)c1ccc2nc(Cc3cccc(Cl)c3)oc2c1)c1ccncn1 (centres undefined) | · | -0.6 | · | 1.3 | 19.6 | ·
CN1CCN(C(=S)NC(=O)c2ccc(C(C)(C)C)cc2)CC1 | 2.4 | -2.1 | 10.6 | 2.1 | · | ·
CNc1ccccc1C(C)(C)c1cc(-c2cccc(Br)c2)no1 | -3.3 | -3.2 | -31.7 | -2.3 | 23.2 | -79.2
COC(=O)CCc1nc2c(C#N)c(-c3ccc(Cl)cc3)ccn2n1 | 7.6 | 1.5 | -1.5 | -3.5 | 4.2 | -9.8
Cc1ccc(OCC(=O)Nc2ccccc2F)cc1C | · | 43.4* | 106.6* | 2.2 | -50.8 | ·
SMILES | Cneo AK release | Wnt bcat act | MITF TRPM1 HTS | ERAP1 inh | Env fusion inh | esBAF inh
CN(C)c1ccc(C2C3CCCc4ccccc4C3=NN2C)cc1 (centres undefined) | · | 1.0 | 32.5 | 5.9 | -40.4 | 47.4*
O=C(Nc1ccc2c(c1)[C@H]1C[C@@H](CC(=O)N3CCOCC3)O[C@H](CO)[C@H]1O2)c1cccnc1 | -4.8 | · | · | 1.1 | -6.1[16.7 µM] | -2.8
CCNC(=O)C[C@@H]1CC[C@H]2[C@@H](COC[C@@H](O)CN2S(=O)(=O)c2ccccc2F)O1 | 95.0* | · | · | 10.8 | · | 0.8
COc1ccc(S(=O)(=O)Nc2ccc3c(c2)C(=O)N([C@H](C)CO)C[C@H](C)[C@H](CN(C)C(=O)CCCN(C)C)OCCCC[C@@H](C)O3)cc1 | 0.1 | · | · | -9.1 | 5.4[16.7 µM] | -6.6
C[C@H]1CN([C@@H](C)CO)C(=O)Cc2cc(NC(=O)Nc3ccc4c(c3)OCO4)ccc2O[C@H]1CN(C)S(=O)(=O)c1cccs1 | 2.2 | · | · | · | 92.2*[16.7 µM] | 7.8
Cc1ccc(-n2nc3ccc(N)cc3n2)cc1C | 13.8 | 31.0* | -20.1 | 3.5 | -65.4 | -19.4
O=C(O)c1ccccc1NS(=O)(=O)c1cccc(NS(=O)(=O)c2cc(Br)ccc2Br)c1 | 2.4 | 5.1 | 2.9 | 33.1* | -3.8 | 0.9
CN1CCN(c2ccc(-c3ccnn3C(=O)Nc3ccccc3)cc2)CC1 | · | 44.1* | 48.8 | 3.7 | 5.6 | ·
O/N=C/c1ccc(OCc2ccccc2)c(Br)c1 | -8.4 | 41.7* | 73.1 | · | · | ·
COC(=O)c1ccc(CSc2nc3ccccc3s2)o1 | -5.2 | 3.2 | 63.4 | 0.0 | · | 46.9*
O=C(c1ccc(N2CCOCC2)cc1)c1cccs1 | -24.0 | 41.6* | · | · | -205.9 | -7.2
CC=Cc1ccc2n(c1=O)C[C@H]1[C@H](CO)[C@@H](C(=O)NCC(F)(F)F)[C@@H]2N1C(=O)C1CC1 (mixture of isomers) | -3.1 | · | · | -1.2 | · | -5.7
CC1(C)CC(=O)C(N=Nc2ccc(Br)cc2)=C(O)C1 | -2.5 | 70.4* | · | · | -6.6 | ·
CC[n+]1ccccc1/C=C1\Sc2ccc(C)cc2N1C | -0.7 | -5.8 | -10.3 | 74.2* | 29.3 | -10.8
CC1(C)NC(=O)N(CCOCCSc2ccccc2)C1=O | · | 0.4 | 17.2 | 0.9 | · | 61.3*
O=C1[C@H]2[C@@H](c3ccc(F)cc3)N3C(=O)N(c4ccccc4)C(=O)[C@@]3(Cc3ccccc3)[C@H]2C(=O)N1C1CCCCC1 | 1.7 | -3.2 | -0.1 | -5.0 | 107.2* | 10.6
CCCNC(=O)N1C[C@@H]2[C@H](c3ccccc31)[C@@H](CO)N2Cc1ccc(OC)cc1 | -0.8 | · | · | -1.8 | · | -6.3
O=C(C[C@H]1CC[C@@H]2[C@H](COC[C@@H](O)CN2C(=O)Nc2ccc(Cl)cc2)O1)NCC1CC1 | -4.1 | · | · | 0.0 | · | 19.5
O=C(N[C@@H]1CC[C@@H](CCNC(=O)C2CCC2)O[C@@H]1CO)c1ccncc1 | -3.0 | · | · | 0.5 | 9.1[16.7 µM] | -0.8
Cc1cc(C)c(S(=O)(=O)c2c(C)cccc2C)c(OCC(C)C)n1 | -2.3 | 2.3 | -8.5 | · | 77.6* | -2.5
CC1=CC2C(C(O)CC3(C)C2CC(C)C32OCOC23COCO3)C2(C)C/C(=C\O)C(=O)C=C12 (centres undefined) | · | -25.2 | -79.6 | 3.7 | 113.1* | ·
